Compounds with a hit are over-represented: about 2.8% of the library has one in this group of screens.
NPY-Y2 antag – blocks the human neuropeptide Y Y2 receptor | NPY-Y2 expressing cells, antagonist mode | P49146 | inhibition, % at 2.7 µM | 0.99% of 140,000 active | AID 793; in the data active means inhibition above about 17%
Target sequence (P49146 whole entry, looked up): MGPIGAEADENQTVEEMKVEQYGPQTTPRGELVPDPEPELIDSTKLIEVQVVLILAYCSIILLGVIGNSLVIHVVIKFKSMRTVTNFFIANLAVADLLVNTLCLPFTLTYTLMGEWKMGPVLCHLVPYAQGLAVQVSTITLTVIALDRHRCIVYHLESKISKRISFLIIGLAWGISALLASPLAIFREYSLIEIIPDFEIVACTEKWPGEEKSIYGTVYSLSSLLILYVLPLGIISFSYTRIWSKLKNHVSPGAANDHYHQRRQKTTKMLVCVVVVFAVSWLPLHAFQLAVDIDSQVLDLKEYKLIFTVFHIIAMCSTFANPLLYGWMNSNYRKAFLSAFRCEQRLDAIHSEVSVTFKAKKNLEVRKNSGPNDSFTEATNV
NPY-Y1 antag – blocks the human neuropeptide Y Y1 receptor; HEK293-CNG Y1 cells, membrane potential fluorescence; NPY at EC95, then isoproterenol; inhibition, % at 3.6 µM; 1% of 200,000 active;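 active means inhibition above the campaign mean inhibition of all tested compounds plus 3 SD, cut at about 20% in these data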
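Assay system: HEK293 cells with Y1 receptor plus CNG channel | Probe or stimulus: NPY (25 nM), isoproterenol (1 µM), Ro 20-1724 (25 µM) | Timing: Compound incubation 1 h at room temperature, readout 45 min post-stimulation | Measured by: Membrane-potential fluorescent dye readout | Benchmarks: High control isoproterenol alone, low control NPY with isoproterenol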
EP2 modulator – EP2 receptor (human) modulation; induction, % at 25 µM; 0.83% of 260,000 active; EP2-expressing cells, cAMP HTRF FRET, PGE2 co-stimulation;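 active means compounds whose cAMP rise, as percent of the full-agonist control response, exceeds 60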;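 further: rat C6 glioma line stably carrying human EP2 under a CMV promoter; the protocol text gives 20 µM as final concentration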
NPY2 pot ag – human NPY-Y2 potentiation or agonism, primary screen; activation, % at 3.6 µM; 0.45% of 220,000 active; P49146; cells expressing NPY-Y2, potentiator/agonist read-out; in the data active means activation above about 27%;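 further: cells stimulated with NPY near EC25 plus isoproterenol at EC100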
NPY-Y1 PAM-ag – human NPY-Y1 potentiation or agonism, primary screen; P25929; NPY-Y1 expressing cells, potentiator/agonist activation; activation, % at 3.6 µM; 0.37% of 220,000 active; AID 1304; in the data active means activation above about 33%, passing the limit was not always enough;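 further: cells stimulated with NPY at EC10 then isoproterenol at EC100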
PGE2 EP2 inh – inhibitors of human EP2 prostaglandin E2 receptor. C6 glioma cells expressing human EP2, cAMP TR-FRET; cells stimulated with saturating PGE2. P43116. 0.52% of 260,000 active. inhibition, % at 25 µM;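 active means percent inhibition above 40 after rounding to a whole number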;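 further: rat C6 glioma host cells with rolipram phosphodiesterase inhibitor present; the protocol text gives 20 µM as final concentration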
EP2 cAMP induct – human EP2 receptor cAMP induction, negative in counter-screens; shares compounds with EP2 modulator; C6 glioma EP2 cells, cAMP HTRF induction; plus low (about EC15) PGE2 agonist; calls only at 20 µM (by protocol); 47% of 1,300 active;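 active means cAMP induction above 50% in the main assay while under 30% in all four parallel counter assays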;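 further: rat C6 glioma cells stably expressing human EP2 receptor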
Of the large screens only hits and unclear results are named; the others gave an inactive call (follow-up assays come after a bar, where shown).

CCCCN1C=C(C(=O)OC)C(c2ccccc2Cl)C(C(=O)OC)=C1	EP2 modulator 69 (no result: NPY-Y2 antag) | EP2 cAMP induct active
CCOC(=O)c1c(NC(=O)c2ccc(N3C(=O)[C@@H]4[C@H](C3=O)[C@H]3C=C[C@@H]4C3)cc2)sc2c1CC(C)CC2 (stereo partly drawn)	none | EP2 cAMP induct inactive
CC1CCN(C(=O)CSc2nnc(-c3ccncc3)n2-c2ccc(F)cc2)CC1	none (no result: NPY-Y2 antag, NPY-Y1 antag, NPY2 pot ag, NPY-Y1 PAM-ag)
COc1ccc(-c2csc(N(CC3CCCO3)C(=O)c3ccc(C)cc3)n2)cc1 (stereo not drawn)	none
COc1ccccc1NC(=O)c1c(C)oc2c1CCCC2	EP2 modulator 79 | EP2 cAMP induct inactive
CCCC(=O)c1ccc2c(c1)OCCO2	none
NC(=O)c1sc2nc(N3CCCCC3)c3c(c2c1N)CCCC3	EP2 modulator 76.3 | EP2 cAMP induct active
CCC(=O)N(CC)c1nc(-c2cc(OC)ccc2OC)cs1	EP2 modulator 77.7 | EP2 cAMP induct active
CC[C@H](Cn1ncc2ccccc2c1=O)NC(=O)c1cccs1	none (no result: NPY-Y2 antag, NPY-Y1 antag, NPY2 pot ag, NPY-Y1 PAM-ag, PGE2 EP2 inh)
O=C(CSc1nc2ccccc2o1)Nc1cc(C(F)(F)F)ccc1N1CCOCC1	EP2 modulator 80.1 | EP2 cAMP induct active
Cc1nc2c(-c3ccccc3)c(C)nn2c(C)c1CCC(=O)N1CCOCC1	EP2 modulator 78 | EP2 cAMP induct inactive
CCCSc1nc(C)cc(C)c1S(=O)(=O)c1ccccc1C	none (no result: PGE2 EP2 inh)
Cc1cc(C)n(-c2nc3ccccc3[nH]c2=O)n1	none
CCOc1ccc(N=C(C)C2=C(O)c3ccccc3C2=O)cc1	none (no result: NPY-Y2 antag, NPY-Y1 antag)
CCOP(=O)(OCC)c1nc(-c2ccc(F)cc2)oc1NCc1ccccc1	EP2 modulator 72.4 (no result: NPY-Y2 antag) | EP2 cAMP induct active
O=c1c2cn[nH]c2nc(SCc2ccccc2F)n1-c1ccc(Br)cc1	EP2 modulator 83 | EP2 cAMP induct active
CC1CCCC(C)N1C(=O)CSc1nnc(-c2cccnc2)n1Cc1ccccc1 (stereo not drawn)	none (no result: NPY-Y2 antag, NPY-Y1 antag, NPY2 pot ag, NPY-Y1 PAM-ag)
COc1cc(C=O)ccc1OC(=O)c1ccc(C(C)C)cc1	EP2 modulator 74.3 (no result: NPY-Y2 antag) | EP2 cAMP induct inactive
CCCCn1c(C)cc(C)c(S(=O)(=O)c2ccccc2C)c1=O	EP2 modulator 78 | EP2 cAMP induct active
OCCCNc1nc(-c2ccc(Br)cc2)nnc1-c1ccc(Cl)cc1	EP2 modulator 95 | EP2 cAMP induct active
CCOc1cccc(-c2nc(C(N)=O)c3[nH]c(=O)n(-c4cccc(Cl)c4)c3n2)c1O	none
CCOc1ccc2cc(C#N)c(SCC(=O)NC(C)CC)nc2c1 (stereo not drawn)	EP2 modulator 69 | EP2 cAMP induct inactive
CC1=NN(c2ccc(S(=O)(=O)O)cc2)C(=O)/C1=C\c1ccc(Cl)cc1	PGE2 EP2 inh 42.8 (no result: NPY-Y2 antag, NPY-Y1 antag, NPY2 pot ag, NPY-Y1 PAM-ag) | EP2 cAMP induct inactive
CCC(c1nnnn1C1CCCC1)N(Cc1cccs1)Cc1cc2cc(C)ccc2[nH]c1=O (stereo not drawn)	EP2 modulator 84 | EP2 cAMP induct inactive
COc1cc2nc(N3CCN(C(=O)C4CCCO4)CC3)nc(N)c2cc1OC (stereo not drawn)	none | EP2 cAMP induct inactive
C[C@H]1CC[C@@H](C(C)(C)O)CC2=C1CC[C@@H]2C	none (no result: NPY-Y2 antag, NPY-Y1 antag, NPY2 pot ag, NPY-Y1 PAM-ag) | EP2 cAMP induct inactive
O=C(Nc1cccc(C(=O)N2CCOCC2)c1)C1Oc2ccccc2O1	none (no result: NPY-Y2 antag, NPY-Y1 antag, NPY2 pot ag, NPY-Y1 PAM-ag)
CCOP(=O)(OCC)c1nc(-c2ccccc2)oc1NCc1ccccc1	EP2 modulator 80.8 | EP2 cAMP induct active
CC(=O)OCC(=O)[C@@]1(O)CC[C@H]2[C@@H]3CCC4=CC(=O)CC[C@]4(C)[C@H]3[C@@H](O)C[C@@]21C	none
CCc1cc2ccc(OC)cc2nc1SCC(=O)N1CCOCC1	none (no result: NPY-Y2 antag, NPY-Y1 antag, NPY2 pot ag, NPY-Y1 PAM-ag)
COc1ccc(-c2c3c(nc4c2c(=O)n(C)c(=O)n4C)-c2ccccc2C3O)cc1 (stereo not drawn)	none (no result: NPY-Y2 antag, NPY-Y1 antag, NPY2 pot ag, NPY-Y1 PAM-ag)
CCN(C)Cc1c(C(=O)N2CCc3ccccc3C2)nc2ccc(Cl)cn12	none (no result: NPY-Y2 antag)

Assay outcomes from PubChem BioAssay.
